Common to all, as to type: functional
Experiment [1] relates to Pseudomonas aeruginosa. Put plainly: Siderophore activity determined using growth promoting assay in ATCC 27853 strain of Pseudomonas aeruginosa under iron limited conditions. Summed up: (§1)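 Growth promotion under iron limitation. Overnight Nutrient Agar cultures suspended in medium VA to 1 McFarland, then 1.5 mL mixed into 99 mL Al2O3-treated Hall-Ratledge agar (pH 6.8) with trace elements and EDDHA. 5 µL of 2 mM compound applied on 6 mm paper disks. Growth zone around disks measured after 18-20 h at 37 °C.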

In experiment [2] the test system is Pseudomonas aeruginosa. In words: Siderophore activity determined using growth promoting assay in K799/WT strain of Pseudomonas aeruginosa under iron limited conditions. In a few lines: as §1
Experiment [3] relates to Pseudomonas aeruginosa. In words: Siderophore activity determined using growth promoting assay in SG137 strain of Pseudomonas aeruginosa under iron limited conditions. In a few lines: as §1
For experiment [4], the system named is Pseudomonas aeruginosa. Put plainly: (§2) Siderophore activity determined using growth promoting assay in NCTC-10662 strain of Pseudomonas aeruginosa under iron limited conditions. On the set-up: unit not given beside the values. Summed up:
as §1

The subject of experiment [5] is Escherichia coli. Put plainly: Siderophore activity determined using growth promoting assay in ATCC 25922 strain of Escherichia coli under iron limited conditions. Summed up: as §1
The test system of experiment [6] is Pseudomonas aeruginosa. In words: Siderophore activity determined using growth promoting assay in ATCC 9027 strain of Pseudomonas aeruginosa under iron limited conditions. In a few lines:
as §1

The subject of experiment [7] is Pseudomonas aeruginosa. Described as §2. In a few lines: as §1
Experiment [8] relates to Pseudomonas aeruginosa. Put plainly: In vitro antibacterial activity against ATCC 27853 strain of Pseudomonas aeruginosa. In a few lines: (§3)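 MIC by microbroth dilution in Mueller-Hinton broth following NCCLS guidelines.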
In experiment [9] the test system is Escherichia coli. Put plainly: Influence of siderophore receptor on antibacterial activity in Escherichia coli (1875) using agar diffusion assay. Summed up:
(§4)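 Agar diffusion in Nutrient Agar with E. coli K-12 mutants altered in catecholate siderophore receptors Cir, Fiu and FepA. 50 µL of a 0.2 mM compound solution filled into 9 mm agar wells, with clavulanic acid 10 µg/mL added to block the penicillinase selection marker. Inhibition zone diameters (mm) read after overnight incubation at 37 °C.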
(In general: In agar diffusion tests the substance spreads into inoculated agar from a disc or well.)

The test system of experiment [10] is Escherichia coli. Put plainly: Influence of siderophore receptor on antibacterial activity in Escherichia coli (H1877) using agar diffusion assay. Summed up: as §4
The test system of experiment [11] is Stenotrophomonas maltophilia. Put plainly: In vitro antibacterial activity against GN 12873 strain of Stenotrophomonas maltophilia. Summed up:
as §3

Experiment [12] has as its system Escherichia coli. Put plainly: Influence of siderophore receptor on antibacterial activity in Escherichia coli (H873) using agar diffusion assay. Summed up:
as §4

Experiment [13] relates to Pseudomonas aeruginosa. In words: In vitro antibacterial activity against SG 137 strain of Pseudomonas aeruginosa. Summed up:
as §3

Experiment [14] has as its system Staphylococcus aureus. In words: In vitro antibacterial activity against SG 511 strain of Staphylococcus aureus. Summed up:
as §3

The subject of experiment [15] is Klebsiella pneumoniae. Put plainly: In vitro antibacterial activity against ATCC 100331 strain of Klebsiella pneumoniae. In a few lines:
as §3

Experiment [16] relates to Escherichia coli. Put plainly: Influence of siderophore receptor on antibacterial activity in Escherichia coli (H1876) using agar diffusion assay. Summed up: as §4
Experiment [17] relates to Serratia marcescens. Put plainly: In vitro antibacterial activity against SG 621 strain of Serratia marcescens. In a few lines:
as §3

Experiment [18] has as its system Escherichia coli. Put plainly: Influence of siderophore receptor on antibacterial activity in Escherichia coli (H1443) using agar diffusion assay. Summed up: as §4
Experiment [19] relates to Escherichia coli. Put plainly: In vitro antibacterial activity against ATCC 25922 strain of Escherichia coli. Summed up: as §3

Converted amounts (≈) assume the structure as drawn.

For the compound `CC(=O)Oc1cccc(C(=O)NCCCCN(Cc2ccc(OCC(=O)O)cc2)C(=O)c2cccc(OC(C)=O)c2OC(C)=O)c1OC(C)=O`, the Activity turned out to be 22 in experiment [1]; 12 in experiment [2]; 19 in experiment [3]; 23 in [4]; 27 in [5]; 25 in experiment [6].
Turning to `COC(=O)Oc1cccc(C(=O)N(C)CCCN(CC(=O)O)C(=O)c2cccc(OC(=O)OC)c2OC(=O)OC)c1OC(=O)OC`, the Activity in [1] was 15; in [2], 25; in [3], 9; in experiment [4], 18; in [5], 20; in experiment [6], 13.
Take `CC(=O)Oc1cccc(C(=O)NCCCCN(CC(=O)O)C(=O)c2cccc(OC(C)=O)c2OC(C)=O)c1OC(C)=O`: the Activity in experiment [1] came to 20; in experiment [2] it was 25; in [3], 26; in [5], 28; in experiment [6], 20; in experiment [7], 25.
On to `CC(=O)Oc1ccc(C(=O)NCCCCN(CC(=O)O)C(=O)c2ccc(OC(C)=O)c(OC(C)=O)c2)cc1OC(C)=O`, for which the Activity in experiment [1] turned out to be 25; in experiment [2] it was 20; in experiment [3] it was 10; in experiment [4] it was 14; in experiment [5], 21; in experiment [6], 19.
On to `CC(=O)Oc1cccc(C(=O)NCCCCN(Cc2ccccc2C(=O)O)C(=O)c2cccc(OC(C)=O)c2OC(C)=O)c1OC(C)=O`, for which the Activity in experiment [1] was 22; in experiment [2] it was 15; in [3], 21; in [4], 23; in experiment [5], 27.
With `COC(=O)Oc1cc(Br)cc(C(=O)N(C)CCCN(CC(=O)O)C(=O)c2cc(Br)cc(OC(=O)OC)c2OC(=O)OC)c1OC(=O)OC`, the Activity worked out at 22 in experiment [1]; 27 in [2]; 25 in experiment [3]; 27 in experiment [4]; 32 in [5]; 20 in experiment [6].
`COC(=O)Oc1cc(Cl)c(Cl)c(C(=O)N(C)CCCN(CC(=O)O)C(=O)c2c(Cl)c(Cl)cc(OC(=O)OC)c2OC(=O)OC)c1OC(=O)OC`: the Activity was 25 in experiment [1]; 25 in [2]; 30 in experiment [3]; 30 in experiment [4]; 30 in experiment [5]; 25 in experiment [6].
On to `COC(=O)Oc1cc(Cl)cc(C(=O)N(C)CCCN(CC(=O)O)C(=O)c2cc(Cl)cc(OC(=O)OC)c2OC(=O)OC)c1OC(=O)OC`, for which the Activity in experiment [1] came to 25; in experiment [2], 25; in experiment [3], 26; in experiment [4] it was 25; in experiment [5] it was 30; in [6], 24.
For the compound `CC(=O)Oc1cccc(C(=O)Nc2cc(NC(=O)c3cccc(OC(C)=O)c3OC(C)=O)cc(C(=O)O)c2)c1OC(C)=O`, the Activity in experiment [1] was found to be 0; in experiment [3], 20; in experiment [4] it was 17; in experiment [5], 27; in [6] it was 10.
On the same counts, the results for `COC(=O)Oc1cccc2c(=O)n(CC(=O)Nc3cc(NC(=O)Cn4c(=O)oc5c(OC(=O)OC)cccc5c4=O)cc(C(=O)O)c3)c(=O)oc12` are 15, 20, 20, 15 and 20.
For the compound `CC(=O)Oc1cccc(C(=O)NCCCCN(Cc2ccccc2OCC(=O)O)C(=O)c2cccc(OC(C)=O)c2OC(C)=O)c1OC(C)=O`, the Activity in experiment [1] was 18; in experiment [2] it was 25; in [4], 27; in experiment [5], 26; in experiment [6], 26.
One may read the MIC as the lowest concentration that inhibits growth of the organism. In the case of `COC(=O)Oc1cccc(C(=O)N(CCCn2c(=O)oc3c(OC(=O)OC)cccc3c2=O)C(C)C(=O)NC(C(=O)NC2C(=O)N3C2SC(C)(C)C3C(=O)O)c2ccccc2)c1OC(=O)OC` (configuration not stated), the MIC in [8] is 3.12 µg/mL (≈ 3.28 µM); in [11], 0.4 µg/mL (≈ 0.421 µM); in [13], 0.1 µg/mL (≈ 0.105 µM); in experiment [14] it was 1.56 µg/mL (≈ 1.64 µM); in experiment [15], less than 0.05 µg/mL; in experiment [17], 0.2 µg/mL (≈ 0.211 µM). This compound registered an MIC in experiment [19] of 0.4 µg/mL (≈ 0.421 µM). For the same compound, the Zone of inhibition in [9] amounted to 22 mm; in experiment [10], 22.5 mm; in experiment [12], 25 mm; in experiment [16] it was 11.5 mm; in experiment [18] it was 24.5 mm.
Regarding `COC(=O)Oc1cccc(C(=O)N(CCCn2c(=O)oc3c(OC(=O)OC)cccc3c2=O)C(C)C(=O)O)c1OC(=O)OC` (configuration not stated), the Activity in experiment [1] turned out to be 15; in experiment [2], 22; in experiment [3] it was 19; in experiment [4], 25; in [5], 22.
As for `COC(=O)Oc1cccc(C(=O)N(CCCCn2c(=O)oc3c(OC(=O)OC)cccc3c2=O)CC(=O)O)c1OC(=O)OC`, the Activity was 18 in [1]; 23 in experiment [2]; 27 in experiment [3]; 24 in [4]; 30 in [5].
In the case of `CC(=O)Oc1cccc(C(=O)NCCCCCN(CC(=O)O)C(=O)c2cccc(OC(C)=O)c2OC(C)=O)c1OC(C)=O`, the Activity in experiment [1] stood at 30; in experiment [2], 25; in experiment [3] it was 28; in experiment [4], 30; in experiment [5], 27; in [6], 20.
For the compound `CC(=O)Oc1cccc(C(=O)N(C)CCCN(Cc2ccccc2C(=O)O)C(=O)c2cccc(OC(C)=O)c2OC(C)=O)c1OC(C)=O`, the Activity in [1] was found to be 20; in experiment [2] it was 17; in experiment [3] it was 19; in [4] it was 18; in experiment [5] it was 21.
`CC(=O)Oc1cccc(C(=O)N(C)CCCN(CC(=O)O)C(=O)c2cccc(OC(C)=O)c2OC(C)=O)c1OC(C)=O`: the Activity came to 19 in experiment [1]; 22 in experiment [2]; 15 in experiment [3]; 23 in experiment [4]; 20 in experiment [5]; 18 in experiment [6].
Regarding `COC(=O)Oc1cccc(C(=O)N(CCCn2c(=O)oc3c(OC(=O)OC)cccc3c2=O)C(C)CCC(=O)O)c1OC(=O)OC` (configuration not stated), the Activity in experiment [1] was determined as 13; in experiment [2], 14; in experiment [3], 15; in experiment [4], 20; in [5], 15.
As to `COC(=O)Oc1cccc2c(=O)n(-c3cc(C(=O)O)cc(-n4c(=O)oc5c(OC(=O)OC)cccc5c4=O)c3)c(=O)oc12`, the Activity in experiment [1] is 15; in experiment [3], 25; in experiment [4] it was 18; in experiment [5] it was 20; in experiment [6], 20.
For `CC(=O)N(O)CCCCCNC(=O)CCC(=O)N(O)CCCCCNC(=O)CCC(=O)N(O)CCCCCN` [DEFEROXAMINE], the Activity turned out to be 35 in [1]; 36 in [2]; 30 in experiment [3]; 30 in experiment [4]; 38 in experiment [5]; 35 in [6].
As to `COC(=O)Oc1cccc2c(=O)n(CCC(=O)Nc3cc(NC(=O)CCn4c(=O)oc5c(OC(=O)OC)cccc5c4=O)cc(C(=O)O)c3)c(=O)oc12`, the Activity was 18 in [1]; 23 in experiment [3]; 20 in experiment [4]; 20 in experiment [5]; 20 in experiment [6].

Values taken from ChEMBL document CHEMBL1135500, “Highly antibacterial active aminoacyl penicillin conjugates with acylated bis-catecholate siderophores based on secondary diamino acids and related compounds” (2002).
